Data reported in ChEMBL document CHEMBL2407018, “Luteolin suppresses the differentiation of THP-1 cells through the Inhibition of NOX2 mRNA expression and the membrane translocation of p47phox” (J Nat Prod, 2013).
Activity calls are given as the source filed them. The calls are words filed in the database; no cut-off is given here.

Key:
[1] = target: T1, NADPH oxidase 2 (Homo sapiens) (UniProt P04839); assay: Inhibition of NOX2 in human THP1 cells assessed as suppression of TPA-induced cell adhesion at 20 uM incubated for 1 hr prior to TPA challenge measured after 24 hrs by microscopic analysis; assay type: cell-based; conditions: THP-1
T1 sequence (whole entry): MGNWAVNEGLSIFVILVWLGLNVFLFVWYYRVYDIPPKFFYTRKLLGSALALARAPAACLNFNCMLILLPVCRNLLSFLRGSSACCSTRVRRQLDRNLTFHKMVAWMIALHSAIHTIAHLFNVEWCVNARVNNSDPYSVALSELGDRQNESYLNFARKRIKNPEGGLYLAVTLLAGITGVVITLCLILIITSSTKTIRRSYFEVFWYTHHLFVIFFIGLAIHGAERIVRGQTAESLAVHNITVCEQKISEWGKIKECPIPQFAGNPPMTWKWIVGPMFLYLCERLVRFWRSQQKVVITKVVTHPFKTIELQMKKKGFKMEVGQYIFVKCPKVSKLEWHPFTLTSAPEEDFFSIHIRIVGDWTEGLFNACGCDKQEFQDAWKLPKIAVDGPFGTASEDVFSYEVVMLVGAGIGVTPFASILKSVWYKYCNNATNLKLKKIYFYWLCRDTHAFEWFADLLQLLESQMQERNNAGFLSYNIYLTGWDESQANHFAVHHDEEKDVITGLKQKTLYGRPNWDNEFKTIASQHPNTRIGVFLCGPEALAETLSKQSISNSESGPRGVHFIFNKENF
Summary of the method: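 THP-1 cells at 2 × 10^6 per 3.5 cm dish in RPMI1640 with 10% FCS. Exposed to compound for 1 h, then to 100 nM TPA for 24 h. Dishes washed three times with PBS and the remaining adherent cells inspected by microscope.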

[2] = target: T1, NADPH oxidase 2 (Homo sapiens); assay: Inhibition of NOX2 in human THP1 cells assessed as downregulation of TPA-induced CD36 mRNA expression at 20 uM incubated for 1 hr prior to TPA challenge measured after 24 hrs by RT-PCR analysis; assay type: cell-based; conditions: THP-1
Summary of the method: (§1)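 THP-1 cells grown in RPMI1640 with 10% heat-inactivated FCS and penicillin/streptomycin at 37 °C, 5% CO2. Seeded at 2 × 10^6 cells per 3.5 cm dish. Compound added 1 h before 100 nM TPA for 24 h. Cells scraped, washed in cold PBS, lysed in TRIzol for total RNA. Transcripts measured by RT-PCR and normalized to 18s rRNA.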

[3] = target: T1, NADPH oxidase 2 (Homo sapiens); assay: Inhibition of NOX2 in human THP1 cells assessed as downregulation of TPA-induced CD14 mRNA expression at 20 uM incubated for 1 hr prior to TPA challenge measured after 24 hrs by RT-PCR analysis; assay type: cell-based; conditions: THP-1; summary of the method: as §1
[4] = target: T1, NADPH oxidase 2 (Homo sapiens); assay: Inhibition of NOX2 in human THP1 cells assessed as downregulation of TPA-induced CD11b mRNA expression at 20 uM incubated for 1 hr prior to TPA challenge measured after 24 hrs by RT-PCR analysis; assay type: cell-based; conditions: THP-1; summary of the method: as §1
[5] = target: T1, NADPH oxidase 2 (Homo sapiens); assay: Inhibition of NOX2 in human THP1 cells assessed as suppression of TPA-induced membrane translocation of p47phox at 20 uM incubated for 1 hr prior to TPA challenge measured after 12 hrs by Western blot analysis; assay type: cell-based; conditions: THP-1
Summary of the method: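 Cells pretreated 1 h, then 100 nM TPA for 12 h. Lysed in digitonin buffer B (pH 7.5); after 12000g for 15 min the pellet was solubilized in buffer B with 1% Triton X-100 to give the membrane fraction. 20 μg protein run on 12% SDS-PAGE, blotted for p47phox.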

[6] = system: THP-1; assay: Downregulation of TPA-induced NOX2 mRNA expression in human THP1 cells at 20 uM incubated for 1 hr prior to TPA challenge measured after 24 hrs by RT-PCR analysis; assay type: functional, cell-based
Summary of the method: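 THP-1 cells in RPMI1640 with 10% FCS, 2 × 10^6 cells per 3.5 cm dish, pretreated 1 h, then 100 nM TPA for 24 h. Total RNA extracted in TRIzol, NOX2 measured by RT-PCR and normalized to 18s rRNA.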

[7] = target: T1, NADPH oxidase 2 (Homo sapiens); assay: Inhibition of NOX2 in human THP1 cells assessed as suppression of TPA-induced intracellular ROS accumulation at 20 uM incubated for 1 hr prior to TPA challenge measured after 24 hrs by flow cytometric analysis; assay type: cell-based; conditions: THP-1
Summary of the method: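 THP-1 cells pretreated 1 h, then 100 nM TPA for 24 h. Cells scraped, stained 20 min with 10 μM carboxy-H2DCFDA in PBS with […] in a 5% CO2 incubator, and washed three times in ice-cold PBS. DCF fluorescence read by flow cytometry.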

[8] = system: THP-1; assay: Inhibition of TPA-induced MEK/ERK phosphorylation in human THP1 cells at 20 uM incubated for 1 hr prior to TPA challenge measured after 15 mins by Western blot analysis; assay type: cell-based
Summary of the method: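 THP-1 cells pretreated 1 h, then 100 nM TPA for 15 min. Lysed in buffer A (Tris pH 7.4 with phosphatase inhibitors, 1% Triton X-100). 20 μg protein run on 12% SDS-PAGE and PVDF, probed for phospho- and total MEK and ERK (1:1000) with biotin secondary and ABC detection.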

[9] = target: T1, NADPH oxidase 2 (Homo sapiens); assay: Inhibition of NOX2 in human THP1 cells assessed as downregulation of TPA-induced CD36 mRNA expression at 0.2 to 2 uM incubated for 1 hr prior to TPA challenge measured after 24 hrs by RT-PCR analysis; assay type: cell-based; conditions: THP-1
Summary of the method: (§2)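 THP-1 cells, 2 × 10^6 per 3.5 cm dish, pretreated 1 h with 0.2, 2 or 20 μM, then 100 nM TPA for 24 h. Cells scraped and washed in cold PBS, TRIzol RNA extracted. CD11b, CD14 and CD36 transcripts measured by RT-PCR and normalized to 18s rRNA.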

[10] = target: T1, NADPH oxidase 2 (Homo sapiens); assay: Inhibition of NOX2 in human THP1 cells assessed as downregulation of TPA-induced CD14 mRNA expression at 0.2 to 2 uM incubated for 1 hr prior to TPA challenge measured after 24 hrs by RT-PCR analysis; assay type: cell-based; conditions: THP-1; summary of the method: as §2
[11] = target: T1, NADPH oxidase 2 (Homo sapiens); assay: Inhibition of NOX2 in human THP1 cells assessed as downregulation of TPA-induced CD11b mRNA expression at 0.2 to 2 uM incubated for 1 hr prior to TPA challenge measured after 24 hrs by RT-PCR analysis; assay type: cell-based; conditions: THP-1; summary of the method: as §2

| Structure (SMILES) | inhibition [1] | inhibition [2] | inhibition [3] | inhibition [4] | inhibition [5] | Activity [6] | inhibition [7] | inhibition [8] | inhibition [9] | inhibition [10] | inhibition [11] |
| --- | --- | --- | --- | --- | --- | --- | --- | --- | --- | --- | --- |
| O=c1cc(-c2ccccc2)oc2cc(O)cc(O)c12 | Active | Active | Active | Active | – | – | – | – | – | – | – |
| O=c1cc(-c2ccc(O)c(O)c2)oc2cc(O)cc(O)c12 | Active | Active | Active | Active | Active | Active | Active | inactive | inactive | inactive | inactive |
| O=c1cc(-c2cc(O)c(O)c(O)c2)oc2cc(O)cc(O)c12 | inactive | inactive | inactive | inactive | inactive | inactive | – | – | – | – | – |
| O=c1cc(-c2ccc(O)cc2)oc2cc(O)cc(O)c12 | Active | Active | Active | Active | – | – | – | – | – | – | – |
